This is an account of results in ChEMBL document CHEMBL1137938, “Affinity and intrinsic efficacy (IE) of 5'-carbamoyl adenosine analogues for the A1 adenosine receptor--efforts towards the discovery of a chronic ventricular rate control agent for the treatment of atrial fibrillation (AF)” (Bioorg Med Chem Lett, 2004).

The test system of data set [1] is Adenosine receptor A1 (Mesocricetus auratus). Kind of data set: Stimulation of binding of [35S]GTP uM).
The species entered for data set [2] is Cavia porcellus. The data set is described as follows: Agonist-induced SH prolongation in guinea pig isolated heart was determined; 3-5 uM (Partial agonist). The class given is functional.
For data set [3], the species on record is Cavia porcellus. The data set is described as follows: Agonist-induced SH prolongation in guinea pig isolated heart was determined; 3-5 uM (Full agonist). The class given is functional.
The species entered for data set [4] is Cavia porcellus. The data set is described as follows: Agonist-induced SH prolongation in guinea pig isolated heart was determined; 0.5-1 uM (Partial agonist). It counts as functional, organism-based.
A short description of data set [5]: Compound remaining after incubation with 2 mg/mL of human liver microsomes at 37 degrees C for 30 min in a pH 7.4, 0.05 M phosphate buffer. It counts as ADME, Microsome. The method in brief:
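Incubation with human liver microsomes at 2 mg/mL, 37 C, 30 min, in 0.05 M phosphate buffer pH 7.4 containing 5 mM MgCl2 and 2 mM NADPH; percentage of parent compound remaining recorded.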

Data set [6] can be described thus: Amount of tecadenoson present after 30 min in the liver S-9 assay as determined by mass specanalysis; 1-2. The class given is ADME, tissue-based. The settings on record: human, 0.5 h.
Data set [7] can be described thus: Maximum concentration in rat plasma after 5 mg/kg oral gavage. It counts as ADME, organism-based. The arrangement: dose 5 mg/kg, route oral. The method, boiled down: (§1)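 Rats dosed by oral gavage with parent at 5 mg/kg, or with bis-acetate prodrug at molar equivalents. Parent concentration in plasma followed over time. Cmax and AUC taken from the plasma profile. Oral bioavailability derived from AUC measurements.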

The nature of data set [8]: Concentration in rat plasma after 5 mg/kg oral gavage for 8 hours. It counts as ADME, organism-based. The arrangement: dose 5 mg/kg, route oral. The method, boiled down:
as §1

Data set [9] in a line: Amount of tecadenoson present after 30 min in the liver S-9 assay as determined by mass specanalysis. It counts as ADME, tissue-based. The settings on record: human, 0.5 h.
For data set [10], the species on record is Cavia porcellus. The data set is described as follows: Agonist-induced SH prolongation in guinea pig isolated heart was determined; 0.5-0.51 uM (Partial agonist). The class given is functional.
Data set [11] in a line: Plasma half life in rat after 5 mg/kg oral gavage; 6-8 hours. It counts as ADME, organism-based. More on the design: dose 5 mg/kg, route oral.
A short description of data set [12]: Bioavailability in rat after 5 mg/kg oral gavage. The class given is ADME, organism-based. The settings on record: in vivo, read-out: Bioavailabiility. The method in brief: as §1
Data set [13] can be described thus: Amount of tecadenoson present after 30 min in the liver S-9 assay as determined by mass specanalysis; trace. It counts as ADME, tissue-based. The settings on record: human, 0.5 h.
Data set [14] is filed under the species Cavia porcellus. Kind of data set: Agonist-induced SH prolongation in guinea pig isolated heart was determined; Inactive. It counts as functional.
Data set [15] is filed under the species Cavia porcellus. The data set is described as follows: Agonist-induced SH prolongation in guinea pig isolated heart was determined. The class given is functional.
Data set [16] is described as follows: Amount of tecadenoson present after 30 min in the liver S-9 assay as determined by mass specanalysis; -0.5 to 1. The class given is ADME, tissue-based. The settings on record: human, 0.5 h.

On to `CN(C)C(=O)OC[C@H]1OC(n2cnc3c(N[C@@H]4CCOC4)ncnc32)[C@H](O)[C@@H]1O` (stereo not given in full), for which, in data set [1], the [35S]GTPγS binding stimulation (% of CPA) amounted to 87%.

`C=CCNC(=O)OC[C@H]1OC(n2cnc3c(N[C@@H]4CCOC4)ncnc32)[C@H](O)[C@@H]1O` (stereo not given in full): the [35S]GTPγS binding stimulation (% of CPA) in [1] came out at 48%.

Consider `CC(C)NC(=O)OC[C@H]1OC(n2cnc3c(N[C@@H]4CCOC4)ncnc32)[C@H](O)[C@@H]1O` (stereo not given in full), for which, in data set [1], the [35S]GTPγS binding stimulation (% of CPA) came out at 91%.

With `O[C@@H]1[C@@H](COC(=S)NC2CCCCC2)OC(n2cnc3c(N[C@@H]4CCOC4)ncnc32)[C@@H]1O` (stereo not given in full), in data set [1], the [35S]GTPγS binding stimulation (% of CPA) was found to be 82%.

The term EC50 denotes the concentration at which the effect is half-maximal. Read a high EC50 as a less potent agent. Regarding `O=C(NC1CCCC1)OC[C@H]1OC(n2cnc3c(N[C@@H]4CCOC4)ncnc32)[C@H](O)[C@@H]1O` (stereo not given in full), it took 5 µM to reach a half-maximal effect in the data set listed under Cavia porcellus [2] (EC50).

In [1], `CN(C)C(=S)OC[C@H]1OC(n2cnc3c(N[C@@H]4CCOC4)ncnc32)[C@H](O)[C@@H]1O` (stereo not given in full) registered a [35S]GTPγS binding stimulation (% of CPA) of 85%.

For the molecule `O[C@@H]1[C@@H](COC(=S)NC2CCCC2)OC(n2cnc3c(N[C@@H]4CCOC4)ncnc32)[C@@H]1O` (stereo not given in full), the [35S]GTPγS binding stimulation (% of CPA) in data set [1] was determined as 95%. This molecule showed an EC50 in the data set filed under Cavia porcellus [3] of 5 µM.

Broadly, the amount remaining is what is left of the initial amount, in per cent. A higher amount remaining goes with greater stability. Consider `CCCNC(=S)OC[C@H]1OC(n2cnc3c(N[C@@H]4CCOC4)ncnc32)[C@H](O)[C@@H]1O` (stereo not given in full), for which, in the data set filed under Cavia porcellus [4], the EC50 amounted to 1 µM. Also, the amount remaining at 0.5 h in data set [5] is 98%. This molecule gave a [35S]GTPγS binding stimulation (% of CPA) in data set [1] of 89%. The Activity in data set [6] came out at 2%.

In the case of `O[C@@H]1[C@@H](COC(=S)NC2CC2)OC(n2cnc3c(N[C@@H]4CCOC4)ncnc32)[C@@H]1O` (stereo not given in full), the [35S]GTPγS binding stimulation (% of CPA) in [1] was found to be 82%.

As a reminder, the Cmax is the peak of the concentration-time curve. By AUC is commonly meant the area under the concentration-time curve, a measure of exposure. Turning to `CNC(=O)OC[C@H]1OC(n2cnc3c(N[C@@H]4CCOC4)ncnc32)[C@H](OC(C)=O)[C@@H]1OC(C)=O` (stereo not given in full), in [7], the peak concentration (Cmax) came to 647 ng/mL. The molecule further showed an AUC at 8 h in [8] of 1340 ng·h/mL.

As for `CNC(=O)OC[C@H]1OC(n2cnc3c(N[C@@H]4CCOC4)nc(Cl)nc32)[C@H](O)[C@@H]1O` (stereo not given in full), a half-maximal response in the data set listed under Cavia porcellus [2] (EC50) required 5 µM. The molecule further had a [35S]GTPγS binding stimulation (% of CPA) in [1] of 77%.

As for `OC[C@H]1O[C@@H](n2cnc3c(N[C@@H]4CCOC4)ncnc32)[C@H](O)[C@@H]1O` [TECADENOSON], in the data set filed under Cavia porcellus [2], the EC50 is less than 0.5 µM.

As to `CCNC(=S)OC[C@H]1OC(n2cnc3c(N[C@@H]4CCOC4)nc(Cl)nc32)[C@H](O)[C@@H]1O` (stereo not given in full), the Activity in data set [9] was determined as 0%. Further, the amount remaining at 0.5 h in data set [5] was found to be 41%. The concentration for a half-maximal effect (EC50) in the data set listed under Cavia porcellus [10] was 0.51 µM. The [35S]GTPγS binding stimulation (% of CPA) in data set [1] stood at 84%.

Broadly, the half-life is the time in which the quantity being followed falls by half. In [11], `CNC(=O)OC[C@H]1OC(n2cnc3c(N[C@@H]4CCOC4)ncnc32)[C@H](O)[C@@H]1O` (stereo not given in full) showed a half-life of 8 h. The molecule further displayed an amount remaining at 0.5 h in [5] of approximately 100%. For the same molecule, the EC50 in the data set listed under Cavia porcellus [2] came to 5 µM. Moreover, the Cmax in data set [7] stood at 305 ng/mL. Moreover, in [8], the AUC at 8 h worked out at 698 ng·h/mL. The bioavailability in data set [12] is 9%. The Activity result in data set [13] is “Partially active”.

Consider `O=C(NC1CC1)OC[C@H]1OC(n2cnc3c(N[C@@H]4CCOC4)ncnc32)[C@H](O)[C@@H]1O` (stereo not given in full), for which the [35S]GTPγS binding stimulation (% of CPA) in [1] is 82%.

On to `CCCNC(=O)OC[C@H]1OC(n2cnc3c(N[C@@H]4CCOC4)ncnc32)[C@H](O)[C@@H]1O` (stereo not given in full), for which, in data set [1], the [35S]GTPγS binding stimulation (% of CPA) is 73%.

As to `CCCCNC(=S)OC[C@H]1OC(n2cnc3c(N[C@@H]4CCOC4)ncnc32)[C@H](O)[C@@H]1O` (stereo not given in full), the EC50 entry in the data set filed under Cavia porcellus [14] is given as “Not Active”. Moreover, the [35S]GTPγS binding stimulation (% of CPA) in data set [1] stood at 70%.

In the case of `CCNC(=O)OC[C@H]1OC(n2cnc3c(N[C@@H]4CCOC4)ncnc32)[C@H](O)[C@@H]1O` (stereo not given in full), in [1], the [35S]GTPγS binding stimulation (% of CPA) stood at 80%.

In [1], `O[C@@H]1[C@@H](COC(=S)NC2CCC2)OC(n2cnc3c(N[C@@H]4CCOC4)ncnc32)[C@@H]1O` (stereo not given in full) had a [35S]GTPγS binding stimulation (% of CPA) of 79%.

Turning to `CNC(=S)OC[C@H]1OC(n2cnc3c(N[C@@H]4CCOC4)nc(Cl)nc32)[C@H](O)[C@@H]1O` (stereo not given in full), in data set [9], the Activity is recorded as 0%. The molecule further registered an amount remaining at 0.5 h in data set [5] of 62%. The same molecule had an EC50 in the data set listed under Cavia porcellus [10] of 0.51 µM. The molecule also came in with a [35S]GTPγS binding stimulation (% of CPA) in [1] of 77%.

Take `CC(C)NC(=S)OC[C@H]1OC(n2cnc3c(N[C@@H]4CCOC4)ncnc32)[C@H](O)[C@@H]1O` (stereo not given in full): the [35S]GTPγS binding stimulation (% of CPA) in data set [1] worked out at 84%.

As to `CCCCNC(=O)OC[C@H]1OC(n2cnc3c(N[C@@H]4CCOC4)ncnc32)[C@H](O)[C@@H]1O` (stereo not given in full), in the data set listed under Cavia porcellus [15], the EC50 was more than 5 µM. Further, the [35S]GTPγS binding stimulation (% of CPA) in data set [1] came to 49%.

The molecule `O=C(NCc1ccccc1)OC[C@H]1OC(n2cnc3c(N[C@@H]4CCOC4)ncnc32)[C@H](O)[C@@H]1O` (stereo not given in full) returned a [35S]GTPγS binding stimulation (% of CPA) in data set [1] of 44%.

As for `CNC(=S)OC[C@H]1OC(n2cnc3c(N[C@@H]4CCOC4)ncnc32)[C@H](O)[C@@H]1O` (stereo not given in full), the share remaining at 0.5 h in data set [5] worked out at 99%. The molecule also had an EC50 in the data set filed under Cavia porcellus [10] of 0.51 µM. The molecule also yielded a [35S]GTPγS binding stimulation (% of CPA) in data set [1] of 77%. In addition, in data set [16], the Activity is 1%.

`C=CCNC(=S)OC[C@H]1OC(n2cnc3c(N[C@@H]4CCOC4)ncnc32)[C@H](O)[C@@H]1O` (stereo not given in full) came in with a [35S]GTPγS binding stimulation (% of CPA) in [1] of 78%.

The molecule `O[C@@H]1[C@@H](COC(=S)NCc2ccccc2)OC(n2cnc3c(N[C@@H]4CCOC4)ncnc32)[C@@H]1O` (stereo not given in full) came in with a [35S]GTPγS binding stimulation (% of CPA) in data set [1] of 93%.

Consider `O=C(NC1CCCCC1)OC[C@H]1OC(n2cnc3c(N[C@@H]4CCOC4)ncnc32)[C@H](O)[C@@H]1O` (stereo not given in full), for which the [35S]GTPγS binding stimulation (% of CPA) in data set [1] came to 80%.

In data set [1], `CCNC(=S)OC[C@H]1OC(n2cnc3c(N[C@@H]4CCOC4)ncnc32)[C@H](O)[C@@H]1O` (stereo not given in full) showed a [35S]GTPγS binding stimulation (% of CPA) of 77%. The same molecule registered an EC50 in the data set listed under Cavia porcellus [3] of 5 µM.

`O=C(NC1CCC1)OC[C@H]1OC(n2cnc3c(N[C@@H]4CCOC4)ncnc32)[C@H](O)[C@@H]1O` (stereo not given in full) registered a [35S]GTPγS binding stimulation (% of CPA) in data set [1] of 67%.

Consider `O=C(NC1CCCC1)OC[C@H]1OC(n2cnc3c(N[C@@H]4CCOC4)nc(Cl)nc32)[C@H](O)[C@@H]1O` (stereo not given in full), for which, in the data set filed under Cavia porcellus [2], the midpoint of the response, the EC50, lay at 5 µM. The [35S]GTPγS binding stimulation (% of CPA) in [1] worked out at 69%.
